LANA-H2B inh = blockers of LANA interaction with H2A/H2B – biochemical, FP readout, HTS, primary screen; Protein LANA1 (Human herpesvirus 8 type P (isolate GK18)), Q9QR71; cell-free LANA-H2A/H2B peptide, fluorescence polarization; inhibition, % (no concentration beside the values); 320,000 compounds, 0.6% hits; AID 2629, 2010; in the data active = inhibition mostly above about 10%, no sharp cut-off; inactive = mostly below about 6.7%
EBNA-1 inh = EBNA-1 DNA-binding inhibitors, primary screen, biochemical, fluorescence polarization; inhibition, % at 14.8 µM; AID 1950, 2009; 300,000 compounds, 0.34% hits; in the data active = inhibition above about 28%
HNF4A DNA FP = change in binding of human HNF4A to DNA, primary screen, biochemical, fluorescence polarization, FITC-DNA; 1 h; activity change, % at 10 µM; Hepatocyte nuclear factor 4-alpha (Homo sapiens), P41235; 360,000 compounds, 0.3% hits; in the data active = activity change above about 30%, passing the limit was not always enough
Target sequence (P41235 whole entry, looked up): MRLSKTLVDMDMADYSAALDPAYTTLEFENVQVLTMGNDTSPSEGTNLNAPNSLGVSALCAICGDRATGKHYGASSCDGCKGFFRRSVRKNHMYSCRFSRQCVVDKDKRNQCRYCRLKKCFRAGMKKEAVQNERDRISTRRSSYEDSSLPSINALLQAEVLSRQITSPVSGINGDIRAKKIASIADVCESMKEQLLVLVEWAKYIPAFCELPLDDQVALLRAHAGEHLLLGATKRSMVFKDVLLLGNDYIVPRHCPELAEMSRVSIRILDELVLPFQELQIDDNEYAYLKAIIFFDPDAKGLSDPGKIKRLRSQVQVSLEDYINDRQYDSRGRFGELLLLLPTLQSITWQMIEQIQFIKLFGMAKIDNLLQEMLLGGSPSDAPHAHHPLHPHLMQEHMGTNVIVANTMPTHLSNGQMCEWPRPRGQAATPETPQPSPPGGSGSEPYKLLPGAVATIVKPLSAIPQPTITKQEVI
ZTA DNA inh = blocks Epstein-Barr virus ZTA, an EBNA-1 counter-screen; 320,000 compounds, 0.15% hits; P03206; inhibition, % at 11 µM; ZTA-DNA binding, fluorescence polarization; in the data active = inhibition above about 33%
Bfl-1 A1 inh = caspase 3/7 activation in MEF A1-2A-BIM cells, primary screen, A1 inhibitor project, cell-based, luminescence, HTS. Caspase-Glo 3/7 luminescence, 3 h; percent of clofoctol response, vehicle zero. caspase activation, % (concentration not given with the values). 330,000 compounds, 0.066% hits. AID 2462, 2010;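 active = over half of replicate activation scores above 10%, or exactly half above 10 with the replicate mean above 10; inconclusive = replicate mean below 10 yet half the replicates above 10; inactive = over half of replicates below 10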
CSN inh = inhibitors of CSN-mediated cullin deneddylation, primary screen, biochemical, fluorescence polarization, uHTS. Purified CSN, SCF-Nedd8-OG deneddylation. inhibition, % at 12.5 µM. COP9 signalosome complex subunit 5 (Homo sapiens), Q92905. 360,000 compounds, 0.38% hits. AID 651999, 2013;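 active = pattern-corrected inhibition above about 35%, with an unprinted fluorescence ratio check between 0.5 and 1.5, limit read from the data, passing the limit was not always enough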;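 also: 0% = enzyme with substrate and 100% = substrate without enzyme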
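Material: human Csn5 produced in HEK293T cells; Input: enzyme 0.24 nM; Reagent: SCFSkp2-Nedd8OG substrate at 10 nM final; Dosing: 12.5 µM compound; Incubation: 90 min reaction at room temperature; Detection: fluorescence polarization of the substrate; Evaluation: % inhibition of substrate cleavage by Csn5; Control set: substrate-only high control, full reaction low control.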
Zta DNA confirm = EBV Zta binding to ZRE DNA, inhibitors, confirmation, biochemical, fluorescence polarization, triplicate; shares compounds with ZTA DNA inh; inhibition, % at 11.1 µM; 320 compounds, 30% hits; AID 2361, 2010;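 active = mean inhibition across triplicate runs above the hit threshold derived for the original primary screen, cut at about 33% in these data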;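 also: 0% = Zta with DMSO and 100% = wells lacking Zta protein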
EBNA-1 counter = EBNA-1 DNA-binding inhibition, counter-screen for ZTA inhibitor project, biochemical, fluorescence polarization; shares compounds with ZTA DNA inh; inhibition, % at 14.8 µM; 320 tested, under 10 active; call rule not given here
Starred values were filed as active, the others as inactive; u = inconclusive; x = not tested or not shown; + = active, no number. A selection: hits, their analogues and other compounds. The true share with any hit is near 1.5%.

SMILES	LANA-H2B inh	EBNA-1 inh	HNF4A DNA FP	ZTA DNA inh	Bfl-1 A1 inh	CSN inh	Zta DNA confirm	EBNA-1 counter
CCCCC1(C)NC(=O)N(CC(=O)Nc2ccc(S(=O)(=O)N3CCOCC3)cc2)C1=O (stereo not drawn)	-5	16	-3	47*	1	0	-1	-5
COc1ccc(/C(C)=N/NC(=O)CNC(=O)C(c2ccccc2)c2ccccc2)c(OC)c1	0	-8	0	-11	0	-6	x	x
COC(=O)CSc1nnc([C@H](Cc2ccccc2)NC(=O)OC(C)(C)C)o1	-9	5	1	90*	0	2	0	-4
Cc1nc(Nc2cnc(/C=C/c3cc(C(=O)Nc4cccc(C(F)(F)F)c4)ccc3C)cn2)cc(N2CCNCC2)n1	-10	15	x	45*	0	x	25	18
C#CCOCCOCCOCCNc1nc(N2CCN(C(=O)CCCCCCCCCCNC(=O)[C@H](CCCCN)n3cc(CCO)nn3)CC2)nc(N2CCN(C(=O)CCCCCCCCCCNC(=O)[C@H](CCCN=C(N)N)n3cc(C[C@@H](C)CC)nn3)CC2)n1	-42	5	164	36*	0	109*	65*	-4
CC(C)(C)c1nc(SCC(=O)Nc2ccc(N3CCOCC3)cc2)c2ccccc2n1	1	0	-3	-6	1	0	x	x
COc1ccc(-n2nnc3c(=O)n(CC(=O)N4CCCc5ccccc54)cnc32)cc1	0	15	-6	36*	1	-1	3	-8
CCOC(=O)c1ccc(NC(=O)CCc2nc(-c3ccc(C)cc3)no2)cc1	2	8	-3	35*	2	-5	-4	-7
CN(C)c1ccc(N=C/C=C2\N(C)c3ccccc3C2(C)C)cc1	-55	6	23	163*	0	12	2	-2
CN1CCC(OC(c2ccccc2)c2ccccc2)CC1	-13	7	1	60*	-1	-2	13	7
O=C(CSc1nnc(-c2ccc(O)cc2)o1)Nc1cccc(O)c1	-5	-14	1	0	0	-3	x	x
CCOC(=O)Cc1csc(NC(=O)COc2ccccc2OCC)n1	-2	-9	-3	48*	-1	-5	-4	-10
C#CCOCCOCCOCCNc1nc(N2CCN(C(=O)CCCCCCCCCCNC(=O)[C@@H](CCSC)n3cc(CCO)nn3)CC2)nc(N2CCN(C(=O)CCCCCCCCCCNC(=O)[C@H]([C@@H](C)CC)n3cc(CCCCN=C(N)N)nn3)CC2)n1	-7	10	212	121*	1	139*	59*	-4
CC(C)Oc1ccc(CCNC(=O)CC2C(=O)NCCN2C)cc1 (stereo not drawn)	-2	-15	-3	52*	-1	4	10	5
O=C(O)c1ccc(-c2ccc(/C=c3/sc4nc5ccccc5n4c3=O)o2)cc1Cl	0	-5	57*	34*	0	107*	53*	-4
N/C(=N\OC(=O)COc1ccc(Br)cc1Cl)c1ccccn1	-2	-13	-3	74*	-8	-7	6	-10
Cc1ccccc1Nc1nnc(SCc2nc3ccccc3c(=O)[nH]2)s1	-1	-5	x	-16	0	x	x	x
COc1ccccc1N(C)S(=O)(=O)c1ccc(C(=O)Nc2ccncc2)cc1	-6	5	0	11	0	-3	x	x
COc1cc(NC(=O)CCc2nnc3ccc(N4CCOCC4)nn23)cc(OC)c1OC	0	-9	0	-8	0	-1	x	x
O=C(O)c1cc(-c2cccc([N+](=O)[O-])c2)n[nH]1	-1	-12	-3	9	-1	2	x	x
COc1ccc(S(=O)(=O)/N=C2\C=C(Nc3ccc(O)cc3)C(=O)c3ccccc32)cc1	-1	-7	1	35*	-1	13	31	-10
C#CCOCCOCCOCCNc1nc(N2CCN(C(=O)CCCCCCCCCCNC(=O)Cn3cc(CCCCCN)nn3)CC2)nc(N2CCN(C(=O)CCCCCCCCCCNC(=O)[C@H]([C@@H](C)CC)n3cc(CCCCCN)nn3)CC2)n1	-31	4	52*	83*	u	64*	35*	-5
CC1(C(=O)Nc2ccc3c(c2)OCO3)CCN1C(=O)C1CCCCC1 (stereo not drawn)	x	x	4	x	x	-2	x	x
OCCN1CCN(C2CCC(c3ccc(F)cc3)c3ccc(F)cc32)CC1 (stereo not drawn)	4	-19	7	1	0	5	x	x
CC(=O)O/C(=C\c1cn(C(C)=O)c2ccccc12)C(=O)O	x	1	4	158*	x	4	5	-1
COc1cc(/C=C2\COC/C(=C\c3ccc(O)c(OC)c3)C2=O)ccc1O	-2	8	0	52*	0	9	42*	-11
S=c1[nH]ncn2c1cc1oc3ccccc3c12	5	17	3	13	0	-4	x	x

From PubChem
